In ChEMBL document CHEMBL2424551, “Synthesis, in vitro evaluation and molecular modelling of naphthalimide analogue as anticancer agents” (2013):

Experiments:
Assay type in all cases: functional
[1] = system: HCT-15; assay: Growth inhibition of human HCT15 cells at 10 uM after 48 hrs by SRB assay; details: HCT-15, 48 h, read-out: GI
Outline: (§1)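 Cells grown in RPMI 1640 with 5% FBS and 2 mM L-glutamine, plated at 5000–40,000 cells/well by doubling time and preincubated 24 h (37 °C, 5% CO2); a time-zero plate is TCA-fixed. Single dose added, then 48 h incubation. Fixed with cold TCA, stained with 0.4% SRB, dye solubilized in 10 mM Tris base, absorbance at 515 nm; percent growth vs time-zero and untreated control.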

[2] = system: COLO 205; assay: Growth inhibition of human COLO205 cells at 10 uM after 48 hrs by SRB assay; details: COLO 205, 48 h, read-out: GI; outline: as §1
[3] = system: NCI-H522; assay: Growth inhibition of human NCI-H522 cells at 10 uM after 48 hrs by SRB assay; details: NCI-H522, 48 h, read-out: GI; outline: as §1
[4] = system: A549; assay: Growth inhibition of human A549 cells at 10 uM after 48 hrs by SRB assay; details: A549, 48 h, read-out: GI; outline: as §1
[5] = Cytotoxicity against human breast cancer cells after 48 hrs by SRB assay; details: Cancer cell lines
Outline: (§2)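 Five-concentration screen (10-fold or ½-log serial dilutions) on the 60-line panel. Cells grown in RPMI 1640 with 5% FBS and 2 mM L-glutamine, plated at 5000–40,000/well by doubling time, preincubated 24 h at 37 °C, 5% CO2, then exposed 48 h. Time-zero plates TCA-fixed. SRB stain, Tris-solubilized, A515. GI50, TGI and LC50 derived from Tz, C and Ti.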

[6] = Cytotoxicity against human prostate cancer cells after 48 hrs by SRB assay; details: Cancer cell lines; outline: as §2
[7] = Cytotoxicity against human renal cancer cells after 48 hrs by SRB assay; details: Cancer cell lines; outline: as §2
[8] = Cytotoxicity against human melanoma cells after 48 hrs by SRB assay; details: Melanoma cell; outline: as §2
[9] = Cytotoxicity against human ovarian cancer cells after 48 hrs by SRB assay; details: Cancer cell lines; outline: as §2
[10] = Cytotoxicity against human CNS cancer cells after 48 hrs by SRB assay; details: Cancer cell lines; outline: as §2
[11] = Cytotoxicity against human colon cancer cells after 48 hrs by SRB assay; details: Cancer cell lines; outline: as §2
[12] = Cytotoxicity against human non-small cell lung cancer cells after 48 hrs by SRB assay; details: Cancer cell lines; outline: as §2
[13] = system: MDA-MB-468; assay: Growth inhibition of human MDA-MB-468 cells at 10 uM after 48 hrs by SRB assay; details: MDA-MB-468, 48 h, read-out: GI; outline: as §1
[14] = Cytotoxicity against human leukemia cells after 48 hrs by SRB assay; details: Leukemia cell; outline: as §2
[15] = system: T47D; assay: Growth inhibition of human T47D cells at 10 uM after 48 hrs by SRB assay; details: read-out: GI
Outline: (§3)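 NCI 60-cell-line screen with a single 10 µM dose. Cells are grown in RPMI 1640 with 5% FBS and 2 mM L-glutamine, plated at 5000–40,000 cells/well according to doubling time, and preincubated 24 h at 37 °C, 5% CO2; time-zero plates are TCA-fixed at that point. Drug exposure is 48 h. Adherent cells are fixed with cold TCA, stained with 0.4% SRB in 1% acetic acid and read at 515 nm. Percent growth is calculated relative to time-zero and untreated controls and reported as GI%.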

[16] = system: Hs-578T; assay: Growth inhibition of human Hs578T cells at 10 uM after 48 hrs by SRB assay; details: read-out: GI; outline: as §1
[17] = system: DU-145; assay: Growth inhibition of human DU145 cells at 10 uM after 48 hrs by SRB assay; details: DU-145, 48 h, read-out: GI; outline: as §1
[18] = system: TK-10; assay: Growth inhibition of human TK10 cells at 10 uM after 48 hrs by SRB assay; details: TK-10, 48 h, read-out: GI; outline: as §3
[19] = system: RXF 393; assay: Growth inhibition of human RXF393 cells at 10 uM after 48 hrs by SRB assay; details: RXF 393, 48 h, read-out: GI; outline: as §1
[20] = system: 786-0; assay: Growth inhibition of human 786-0 cells at 10 uM after 48 hrs by SRB assay; details: 786-0, 48 h, read-out: GI; outline: as §1
[21] = system: SK-OV-3; assay: Growth inhibition of human SKOV3 cells at 10 uM after 48 hrs by SRB assay; details: SK-OV-3, 48 h, read-out: GI; outline: as §3
[22] = Growth inhibition of human NCI-ADR-RES cells at 10 uM after 48 hrs by SRB assay; details: read-out: GI; outline: as §1
[23] = system: OVCAR-8; assay: Growth inhibition of human OVCAR8 cells at 10 uM after 48 hrs by SRB assay; details: OVCAR-8, 48 h, read-out: GI; outline: as §1
[24] = system: OVCAR-4; assay: Growth inhibition of human OVCAR4 cells at 10 uM after 48 hrs by SRB assay; details: OVCAR-4, 48 h, read-out: GI; outline: as §1
[25] = system: OVCAR-3; assay: Growth inhibition of human OVCAR3 cells at 10 uM after 48 hrs by SRB assay; details: OVCAR-3, 48 h, read-out: GI; outline: as §1
[26] = system: IGROV-1; assay: Growth inhibition of human IGROV1 cells at 10 uM after 48 hrs by SRB assay; details: IGROV-1, 48 h, read-out: GI; outline: as §1
[27] = system: UACC-62; assay: Growth inhibition of human UACC62 cells at 10 uM after 48 hrs by SRB assay; details: UACC-62, 48 h, read-out: GI; outline: as §3
[28] = system: SK-MEL-5; assay: Growth inhibition of human SK-MEL-5 cells at 10 uM after 48 hrs by SRB assay; details: SK-MEL-5, 48 h, read-out: GI; outline: as §1
[29] = system: SK-MEL-28; assay: Growth inhibition of human SK-MEL-28 cells at 10 uM after 48 hrs by SRB assay; details: SK-MEL-28, 48 h, read-out: GI; outline: as §1
[30] = system: M14; assay: Growth inhibition of human M14 cells at 10 uM after 48 hrs by SRB assay; details: M14, 48 h, read-out: GI; outline: as §1
[31] = system: LOX IMVI; assay: Growth inhibition of human LOXIMVI cells at 10 uM after 48 hrs by SRB assay; details: read-out: GI; outline: as §1
[32] = system: SF-268; assay: Growth inhibition of human SF268 cells at 10 uM after 48 hrs by SRB assay; details: SF-268, 48 h, read-out: GI; outline: as §1
[33] = system: HT-29; assay: Growth inhibition of human HT-29 cells at 10 uM after 48 hrs by SRB assay; details: HT-29, 48 h, read-out: GI; outline: as §1
[34] = system: KM12; assay: Growth inhibition of human KM12 cells at 10 uM after 48 hrs by SRB assay; details: KM12, 48 h, read-out: GI; outline: as §1
[35] = read-out: LC50 (the source's name)

With `Nc1ccc(Sc2ccc3c4c2cccc4c(=O)n2c4ccccc4nc32)cc1` as the compound, how does the inhibition of growth at 10 µM [1] read?
The inhibition of growth at 10 µM was 59.5%.

What about the inhibition of growth at 10 µM [2] of the same compound?
The inhibition of growth at 10 µM was 49.2%.

And the inhibition of growth at 10 µM [3]?
The inhibition of growth at 10 µM was 40%.

And the inhibition of growth at 10 µM [4]?
The inhibition of growth at 10 µM was 79.4%.

What about the GI50 [5] of the same compound?
Its GI50 is 5.2 µM.

And the TGI [5]?
Its TGI is 46 µM.

And the CC50 [5, 35]?
The CC50 was > 100 µM.

And the GI50 [6]?
Its GI50 is 3.23 µM.

What about the TGI [6] of the same compound?
The TGI was 17.9 µM.

What about the GI50 [7] of the same compound?
Its GI50 is 3.3 µM.

And the TGI [7]?
Its TGI is 15.4 µM.

What about the CC50 [7, 35] of the same compound?
The CC50 was 88.9 µM.

What about the GI50 [8] of the same compound?
Its GI50 is 6.93 µM.

What about the LC50 [8] of the same compound?
The LC50 was 83.9 µM.

And the TGI [8]?
The TGI was 35.1 µM.

And the GI50 [9]?
The GI50 was 6.97 µM.

What about the TGI [9] of the same compound?
The TGI was 37.4 µM.

And the CC50 [9, 35]?
The CC50 was 97.9 µM.

What about the GI50 [10] of the same compound?
The GI50 was 4.09 µM.

And the TGI [10]?
Its TGI is 45.4 µM.

And the CC50 [10, 35]?
Its CC50 is 94 µM.

What about the GI50 [11] of the same compound?
The GI50 was 6.58 µM.

What about the TGI [11] of the same compound?
Its TGI is 60.8 µM.

What about the CC50 [11, 35] of the same compound?
The CC50 was 98.8 µM.

What about the GI50 [12] of the same compound?
Its GI50 is 3.94 µM.

And the TGI [12]?
The TGI was 32.5 µM.

And the inhibition of growth at 10 µM [13]?
Its inhibition of growth at 10 µM is 56.5%.

What about the GI50 [14] of the same compound?
The GI50 was 2.9 µM.

And the TGI [14]?
Its TGI is 44.5 µM.

What about the CC50 [14, 35] of the same compound?
Its CC50 is > 100 µM.

What about the inhibition of growth at 10 µM [15] of the same compound?
Its inhibition of growth at 10 µM is 60.4%.

And the inhibition of growth at 10 µM [16]?
Its inhibition of growth at 10 µM is 40.4%.

And the inhibition of growth at 10 µM [17]?
The inhibition of growth at 10 µM was 60.7%.

What about the inhibition of growth at 10 µM [18] of the same compound?
Its inhibition of growth at 10 µM is 21.4%.

What about the inhibition of growth at 10 µM [19] of the same compound?
Its inhibition of growth at 10 µM is 27.4%.

And the inhibition of growth at 10 µM [20]?
Its inhibition of growth at 10 µM is 62.7%.

And the inhibition of growth at 10 µM [21]?
The inhibition of growth at 10 µM was 46.1%.

What about the inhibition of growth at 10 µM [22] of the same compound?
Its inhibition of growth at 10 µM is 43.4%.

And the inhibition of growth at 10 µM [23]?
The inhibition of growth at 10 µM was 50%.

What about the inhibition of growth at 10 µM [24] of the same compound?
The inhibition of growth at 10 µM was 26%.

And the inhibition of growth at 10 µM [25]?
Its inhibition of growth at 10 µM is 22.2%.

And the inhibition of growth at 10 µM [26]?
The inhibition of growth at 10 µM was 65.5%.

And the inhibition of growth at 10 µM [27]?
The inhibition of growth at 10 µM was 68.1%.

And the inhibition of growth at 10 µM [28]?
Its inhibition of growth at 10 µM is 60.6%.

What about the inhibition of growth at 10 µM [29] of the same compound?
The inhibition of growth at 10 µM was 26.3%.

And the inhibition of growth at 10 µM [30]?
The inhibition of growth at 10 µM was 54.6%.

And the inhibition of growth at 10 µM [31]?
The inhibition of growth at 10 µM was 70.8%.

And the inhibition of growth at 10 µM [32]?
The inhibition of growth at 10 µM was 40.6%.

And the inhibition of growth at 10 µM [33]?
Its inhibition of growth at 10 µM is 33.3%.

What about the inhibition of growth at 10 µM [34] of the same compound?
Its inhibition of growth at 10 µM is 26.4%.
